# ChEMBL document CHEMBL4312027, “Synthesis, characterization, and biological activity of a triphenylphosphonium-containing imidazolium salt against select bladder cancer cell lines” (Eur J Med Chem, 2020)
# Active and inactive are the calls of the source. The calls are words filed in the database; no cut-off is given here.
# Key:
# RT-112 [1] = assay: Induction of mitochondrial membrane depolarization in human RT112 cells at 100 uM incubated for 1 hr and measured after 2 hrs recovery time by JC-1 staining based confocal microscopy; assay type: functional, cell-based
# Summary of the method: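 RT112 cells plated on glass-bottom dishes and incubated overnight. They were treated for 45 min, then JC-1 (final 10 μg/mL) was added to the medium for a further 15 min. Live cells were imaged by confocal microscopy (ex 485 nm; em 530 and 590 nm) every 15 min for 6 h. Red polarized versus green depolarized mitochondria were scored, with CCCP as positive control.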
# RT-112 [2] = assay: Mito-toxicity in mitochondria isolated from human RT112 cells assessed as increase in cytochrome C release at 100 uM incubated for 1 hr and measured after 1 to 4 hrs incubation in preservative buffer by Western blot analysis; assay type: functional
smiles,measurement,setting,value
N#CC(C#N)=NNc1cccc(Cl)c1,Activity,RT-112 [1],Active
same,Activity,RT-112 [2],Active
